Most compounds without a hit are left out; they make up all but 2.2% or so of the library.
NR2E3 ag-1: NR2E3 (human) agonism. AID 2300. 0.12% of 320,000 active. GST-NR2E3/biotin-RetCOR TR-FRET, 1536-well. inhibition of corepressor binding, % at 4.78 µM. Q9Y5X4;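 active = percent inhibition above the cutoff of mean plus 3 SD of all tested compounds, set per screening campaign, cut at about 20% in these data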;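 also: 0% = DMSO wells and 100% = biotin wells as full block of FRET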
Target sequence (Q9Y5X4 whole entry, looked up): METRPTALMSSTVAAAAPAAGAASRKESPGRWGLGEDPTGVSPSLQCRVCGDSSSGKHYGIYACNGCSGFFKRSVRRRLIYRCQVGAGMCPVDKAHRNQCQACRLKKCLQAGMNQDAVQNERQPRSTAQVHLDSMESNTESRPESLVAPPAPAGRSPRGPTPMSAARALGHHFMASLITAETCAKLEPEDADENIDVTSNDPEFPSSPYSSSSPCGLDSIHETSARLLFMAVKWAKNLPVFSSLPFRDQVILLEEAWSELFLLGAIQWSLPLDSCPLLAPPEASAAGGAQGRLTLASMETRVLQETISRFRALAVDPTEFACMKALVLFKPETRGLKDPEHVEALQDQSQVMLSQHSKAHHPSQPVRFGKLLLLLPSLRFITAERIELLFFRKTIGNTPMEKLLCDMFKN
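Format: 1536-well format; test system: GST-NR2E3 and biotin-RetCOR proteins; read-out basis: percent inhibition of TR-FRET ratio; timing: 5 h incubation at 4 °C; detection: time-resolved FRET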
NR2E3 ag-2: activates human NR2E3 receptor. 0.35% of 360,000 active. inhibition of corepressor binding, % at 3.98 µM. CHO-S Gal4-NCOR/VP16-NR2E3 two-hybrid, luciferase;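 active = inhibition above the mean of all tested compounds plus 3 SD, cut at about 70% in these data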;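 also: 0% = DMSO with NR2E3 transfected cells and 100% = cells lacking NR2E3 construct; higher means lower luciferase signal from less NR2E3 corepressor binding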
FXN GAA850 act: frataxin GAA850 promoter activation; 0.56% of 360,000 active; AID 540364; activation, % at 6 µM; HEK293 lucGAA850 FXN promoter luciferase reporter, 24 h; percent of 10 µM SAHA response;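 active = activation above the average of all compounds screened plus 3 SD, cutoff fixed separately per campaign, cut at about 7.5% in these data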;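 also: 0% = DMSO wells and 100% = 10 µM SAHA wells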
GalR3 antag: antagonists of human GalR3; O60755; HEK293 GalR3-CNG cAMP membrane potential fluorescence; galR3 body fused to GalR1 C-terminus; inhibition, % at 3 µM; 0.44% of 360,000 active; AID 651719;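 active = inhibition above the screen-wide average plus 3 SD, cut at about 13% in these data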;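 also: forskolin and galanin both at EC90 stimulate the cells; cAMP rise reported by CNG channel membrane potential dye signal; 0% = forskolin plus galanin with DMSO and 100% = forskolin alone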
Target sequence (O60755 1-299 limits assumed): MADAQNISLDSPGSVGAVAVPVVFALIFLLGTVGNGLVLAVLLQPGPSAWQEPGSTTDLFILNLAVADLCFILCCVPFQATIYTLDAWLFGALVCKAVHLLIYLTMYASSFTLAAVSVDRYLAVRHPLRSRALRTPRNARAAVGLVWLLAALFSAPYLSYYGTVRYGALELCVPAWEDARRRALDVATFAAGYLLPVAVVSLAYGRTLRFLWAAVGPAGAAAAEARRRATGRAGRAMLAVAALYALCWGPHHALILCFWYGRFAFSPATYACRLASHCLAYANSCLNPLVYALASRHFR
V-ATPase pHluor: yeast V-ATPase proton transport regulation by pHLuorin; response, % at 10 µM; AID 504577; 0.37% of 350,000 active; S. cerevisiae, pHLuorin cytosolic pH fluorescence; in the data active = response mostly above about 7.3%, no sharp cut-off; inactive = mostly below about 5.4%; also: actives read high
Env fusion inh: inhibitors of HIV Env-mediated cell fusion | HeLa-JRFL Env/CEM21 cell fusion, luciferase | 1.1% of 360,000 active | inhibition, % at 12.3 µM | AID 651610;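 active = mean replicate inhibition score of at least 50 and every replicate individually at or above 50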;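 also: 0% = plate neutral controls and 100% = maraviroc near 300 nM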
GalR3 conf: GalR3 (human) antagonism, confirmation; shares compounds with GalR3 antag; inhibition, % at 3 µM; AID 652245; 59% of 1,600 active; HEK293 GalR3 CNG cAMP biosensor, membrane potential fluorescence; galR3 fused to GalR1 carboxy tail; challenged with forskolin and galanin at EC90;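 active = inhibition above the primary screen's cutoff, the mean inhibition of all screened compounds plus 3 SD, cut at about 13% in these data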;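 also: 0% = forskolin plus galanin and 100% = forskolin alone with DMSO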
CNG parental: parental cell agonism counter-screen for GalR3 antagonists | HEK293-CNG parental cells, cAMP membrane potential fluorescence; normalised: DMSO wells 0%, forskolin wells 100% | AID 652268 | activation, % at 3 µM | shares compounds with GalR3 antag | 10% of 1,600 active; in the data active = activation above about 1.3%
Active calls of the source: *; ? = inconclusive; / = not tested or not shown; [ ] = remark or other dose.

SMILES | NR2E3 ag-1 | NR2E3 ag-2 | FXN GAA850 act | GalR3 antag | V-ATPase pHluor | Env fusion inh | GalR3 conf | CNG parental
O=C(Nc1cccc(N=Cc2cc(Br)cc(Br)c2O)c1)c1ccco1 | 1 | -17 | -1 | 17* | -4 | 9 | 14* | 0
Cc1ccccc1CCNC(=O)c1ccc(Cl)c(S(=O)(=O)N2CC(C)OC(C)C2)c1 (stereo not given) | -1 | -2 | -5 | 107* | -4 | 59* | 92* | 0
CC(=O)Oc1ccc2c(c1)OC(c1ccccc1)CC21CC(C)(C)NC(=S)N1 (stereo not given) | 3 | 10 | -9 | / | -2 | / | 2 | 0
CN(C)/C=N/c1nc2nccc(-c3cccs3)n2n1 | 5 | -6 | 0 | 13* | 4 | -3 | -1 | 0
C[C@H]1CCCCO[C@@H](CN(C)Cc2ccncc2)[C@@H](C)CN([C@@H](C)CO)C(=O)c2cc(NS(C)(=O)=O)ccc2O1 | / | / | / | / | / | 20[16.7 µM] | / | /
O=C(Nc1cccc(S(=O)(=O)c2cccc(NC(=O)c3ccco3)c2)c1)c1ccco1 | -1 | 16 | 0 | 41* | -5 | -14 | 45* | -1
Cc1ccc(S(=O)(=O)Nc2ccc3c(c2)CC(=O)N([C@H](C)CO)C[C@H](C)[C@@H](CN(C)Cc2ccc(Oc4ccccc4)cc2)O3)cc1 | / | / | / | / | / | 42[16.7 µM] | / | /
O=C(C[C@@H]1CC[C@H]2[C@@H](COC[C@@H](O)CN2Cc2cc(F)ccc2F)O1)N1CCc2ccccc2C1 | / | / | / | / | / | 8[16.7 µM] | / | /
COc1ccc(N(CC(=O)N/N=C/c2ccc(OC)c(OC)c2)S(=O)(=O)c2ccccc2)cc1 | -3 | -15 | 4 | 14* | 0 | -2 | 34* | 0
O=C(Nc1ccccc1NS(=O)(=O)c1ccc(F)cc1)C1CCC1 | -7 | -30 | 0 | / | -2 | -4 | -3 | 0
CCCC#Cc1ccc2c(c1)O[C@H](CN(C)C(C)=O)[C@@H](C)CN([C@@H](C)CO)S2(=O)=O | / | / | / | / | / | -9[16.7 µM] | / | /
CCCC(=O)Nc1nnc(-c2ccc3c(c2)OCCO3)o1 | 0 | -57 | 5 | 14* | -3 | 2 | 8 | 0
CC1=CC(=O)C(C(C)C)=C/C1=N/OS(=O)(=O)c1ccccc1 | -6 | 8 | 1 | 92* | 5 | -205 | 35* | 0
CCC(=O)Nc1cccc(-c2cn3cccc(C)c3n2)c1 | 3 | -64 | 2 | 13* | -2 | -22 | -1 | 0
Cc1noc(C)c1S(=O)(=O)Nc1cccc2c1O[C@H](CN(C)C(=O)NC(C)C)[C@H](C)CN([C@@H](C)CO)C2=O | / | / | / | / | / | -21[16.7 µM] | / | /
CC(Nc1nc(-c2ccc(F)cc2)cs1)c1nc2cc(C(F)(F)F)ccc2n1CCOCCO (stereo not given) | 3 | -6 | -1 | -2 | 2 | 3 | / | /
CC(=O)N1CCc2cc(S(=O)(=O)NCCC3=CCCCC3)ccc21 | -2 | 81* | 1 | 82* | -1 | ? | 80* | 0
CO[C@H]1CN(C)C(=O)c2ccc(NC(=O)Nc3ccccc3)cc2OC[C@@H](C)N(C(=O)CC2CC2)C[C@H]1C | / | / | / | / | / | -5[16.7 µM] | / | /
CN(C(=O)c1ccc(NC(=O)Cc2ccc(NC(=O)C3CCN(C(=O)C4CCC4)CC3)cc2)cc1)C1CC1 | 13 | 3 | 1 | -2 | 3 | -104 | / | /
CNc1ccccc1C(C)(C)c1cc(-c2ccc(F)cc2)no1 | -3 | -4 | -1 | 49* | 0 | 66* | 69* | 0
Cn1c(CNc2nc3ccccc3n2C)nc2ccccc21 | 2 | -38 | 0 | 15* | -1 | -45 | 0 | 0
COCC(C)n1c(SC(C)C(=O)NC2CCCCC2C)nc2ccccc2c1=O (stereo not given) | 0 | 9 | -1 | -2 | -1 | 16 | / | /
COc1ccc(-c2cnc3c(NC=O)cc(-c4ccccc4)cn23)cc1OC | / | -28 | 2 | 44* | / | 42 | 15* | 1
CCCc1ccc(-c2cc(NC(=O)Cc3c[nH]c4ccccc34)ccc2Nc2cccnc2)cc1 | / | / | / | -5 | / | 20 | / | /
C[C@H]1CN([C@@H](C)CO)C(=O)c2cc(NC(=O)Nc3ccccc3)ccc2O[C@@H]1CN(C)S(=O)(=O)c1ccccc1 | / | / | / | / | / | 28[16.7 µM] | / | /
SMILES | NR2E3 ag-1 | NR2E3 ag-2 | FXN GAA850 act | GalR3 antag | V-ATPase pHluor | Env fusion inh | GalR3 conf | CNG parental
CN(C(=O)c1ccc2c(c1)SC1=NS(=O)(=O)CCN12)C(c1ccccc1)c1ccccc1 | 0 | -8 | 3 | 31* | 0 | 16 | 30* | 0
O=C(C[C@@H]1CC[C@H](NC(=O)Nc2ccc(C(F)(F)F)cc2)[C@H](CO)O1)NCc1cc(F)cc(F)c1 | / | / | / | / | / | 45[16.7 µM] | / | /
COC(=O)c1ccc(C2=NOC(C)(c3sc(-c4ccccc4)nc3C)C2)cc1 (stereo not given) | -1 | -36 | 1 | / | -1 | 14 | 32* | 1.5*
CCCC#Cc1ccc2c(c1)O[C@H](CN(C)S(=O)(=O)c1cccc(F)c1)[C@H](C)CN([C@H](C)CO)S2(=O)=O | / | / | / | / | / | 43[16.7 µM] | / | /
COc1ccc(NC(=O)N(C)C[C@H]2Oc3ccc(NS(=O)(=O)c4ccc(OC)cc4)cc3CC(=O)N([C@H](C)CO)C[C@H]2C)cc1 | / | / | / | / | / | -21[16.7 µM] | / | /
COc1ccccc1-c1ccc2c(c1)C(C)(Cc1ccc(OC(F)(F)F)cc1)C(=O)N2 (stereo not given) | / | -3 | 6 | -6 | / | ? | / | /
O=C(O)c1ccc(NC(=S)NC(=O)c2ccc(-c3ccc(Br)cc3)o2)cc1 | 2 | 6 | 2 | 13* | 1 | -10 | -19 | 1.7*
COc1ccc(Cc2c(O)nc(SCC(=O)NC34CC5CC(CC(C5)C3)C4)[nH]c2=O)cc1 | 1 | -14 | 2 | -3 | -2 | -2 | 4 | 0
COCOc1cc(O)c(C(=O)/C=C/c2ccccc2)c(OCOC)c1 | 0 | 4 | 2 | 22* | -1 | / | 20* | 0
COc1ccc(C(=O)NC2CCCc3c2cnn3-c2ccccc2F)cc1OC (stereo not given) | 1 | 40 | -3 | 68* | -1 | 11 | 42* | 0
CC(C)NC(=O)N(C)C[C@H]1Oc2ccc(NC(=O)c3ccncc3)cc2C(=O)N([C@@H](C)CO)C[C@H]1C | / | / | / | / | / | -5[16.7 µM] | / | /
O=C(C[C@@H]1CC[C@@H](NC(=O)c2ccc3c(c2)OCO3)[C@@H](CO)O1)NC1Cc2ccccc2C1 | / | / | / | / | / | 1[16.7 µM] | / | /
CCN=C1S/C(=C\c2cc(OCC)c(O)cc2Br)C(=O)N1CC | -3 | 4 | 6 | 16* | 6 | -3 | 21* | 0
CCC(=O)c1ccc(OCc2ccc(C(=O)c3ccccc3)cc2)cc1 | 2 | -10 | -1 | 37* | 5 | 19 | 88* | 0

Source: PubChem BioAssay (several laboratories)
